Assay outcomes as filed in PubChem BioAssay.
Pf gametocyte – P. falciparum stage V gametocyte viability inhibition; P. falciparum stage V gametocytes, ATP luminescence, 24 h; inhibition, % at 10.9 µM; 150,000 tested, 0.065% active; AID 743093;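 active = inhibition above the mean plus 3 SD of compounds within the control limits, set per campaign, cut at about 38% in these data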;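 also: 0% = DMSO wells and 100% = medium only without gametocytes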
STAT1 activator – increases IFN-gamma driven STAT1 reporter signal; NIH 3T3 STAT1-luciferase reporter, luminescence; 100% = IFN-gamma alone, no compound; activation (% of control), % at 5.5 µM; 200,000 tested, 2.6% active; AID 932;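 active = activation above the screen-wide mean activation plus 3 SD, cut at about 130% in these data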;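 also: raw ratio to IFN-gamma control signal so 100% means no change and 0% no light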
NF-kB neuron act – raises NF-kB expression in human neuronal cells. fold change at 12.5 µM. AID 1239. 190,000 tested, 1.6% active. NF-kB reporter expression; hits give high values; in the data active = fold change above about 3.3
APP 5'UTR act – APP 5'UTR luciferase reporter activation. SH-SY5Y APP 5'UTR luciferase reporter, luminescence; zero percent = DMSO vehicle wells. activation, % at 2 µM. 190,000 tested, 1% active. AID 1276;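 active = activation above a set limit, based on mean plus 3 SD of controls, cut at about 140% in these data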
STAT1 inh – reduces IFN-gamma driven STAT1 reporter signal. 200,000 tested, 0.35% active. NIH 3T3 STAT1-luciferase reporter, luminescence. inhibition, % at 5.5 µM;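 active = inhibition above a set limit, the mean inhibition across all tested compounds plus 3 SD, cut at about 34% in these data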;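 also: 0% = IFN-gamma with DMSO and 100% = IFN-gamma with 300 µM nifuroxazide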
STAT3 activator – STAT3 signaling activation. U3A cells, IL-6 STAT3-luciferase reporter, luminescence; 100% = signal with IL-6 EC80 alone. activation (% of control), % at 5.6 µM. 190,000 tested, 0.91% active;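 active = activation above the screen-wide mean of compound activation plus 3 SD, cut at about 130% in these data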;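 also: 0% = background luminescence of wells with medium and substrate only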
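system = STAT3-luciferase reporter U3A cells | reagent = IL-6 stimulus at 33 ng/mL final | timing = 1 h compound pre-exposure, 6 h IL-6 stimulation, 37 °C | measured by = luminescence | evaluation = % activation versus median of IL-6-stimulated wells | control set = IL-6-only wells as 100% reference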
STAT1 activ conf – confirmation of STAT1 signaling activators. shares compounds with STAT1 activator. NIH 3T3 STAT1-luciferase reporter, IFN-gamma potentiation, luminescence; 100% = IFN-gamma EC80 alone, no compound. activation (% of control), % at 5.7 µM. 1,200 tested, 97% active;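 active = activation above a set limit carried over from the earlier primary STAT1 screen, cut at about 140% in these data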;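 also: simple ratio to median IFN-gamma plus DMSO wells so 0% means no light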
NFkB act STAT1ct – NF-kappaB activation in STAT1 activator counter-screen | shares compounds with STAT1 activator | HEK293T NF-kB luciferase reporter, TNF-alpha stimulated, luminescence; 100% = TNF-alpha with vehicle only | activation (% of control), % at 5.7 µM | 1,200 tested, 43% active;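 active = activation above the mean of solvent-only control wells plus 3 SD, set per campaign, cut at about 130% in these data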;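 also: TNF-alpha given at a submaximal dose yielding about 80% of full reporter signal; values are well signal over median control so 100% means no change and 0% no light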
STAT3 act 2 – activates human STAT3, counter-screen to STAT1 activators; shares compounds with STAT1 activator; U3A cells STAT3-luciferase reporter, IL-6, luminescence; cells lack STAT1; 100 = IL-6 alone, no compound effect; activation (% of control), % at 5.7 µM; 1,200 tested, 46% active; AID 1316;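 active = activation above the solvent-only control well mean plus 3 SD, set per plate batch, cut at about 110% in these data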;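 also: 0% = no luminescence and 100% = median IL-6 plus DMSO wells; higher means more STAT3 reporter activation so hits are non-selective activators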
Starred values were filed as active, the others as inactive; nt = no result shown. Most compounds without a hit are left out; they make up all but 3.9% or so of the library.

SMILES | Pf gametocyte | STAT1 activator | NF-kB neuron act | APP 5'UTR act | STAT1 inh | STAT3 activator | STAT1 activ conf | NFkB act STAT1ct | STAT3 act 2
CCc1ccc(NC(=O)c2ccccc2Br)cc1 | -5 | 155* | 4.2* | 130 | -64 | 100 | 177* | 138* | 103
CC(=O)c1cccc(NC(=S)NC(=O)c2cccc(C)c2)c1 | nt | 157* | 3.7* | 102 | -64 | 101 | 178* | 126 | 105
O=C(Nc1ccc2nc(-c3cccnc3)[nH]c2c1)c1ccccc1F | -9 | 106 | 0.64 | 24 | -6 | 75 | nt | nt | nt
CC(CC(=O)Nc1ccc(S(=O)(=O)N2CCOCC2)cc1)c1ccccc1 (stereo not given) | -11 | nt | nt | nt | nt | nt | nt | nt | nt
Cc1nc(-c2coc3cc(C)c(N=O)c(O)c3/c2=N\N)cs1 | nt | 104 | 1.1 | -16 | -4 | 102 | nt | nt | nt
O=C(Nc1ccc(O)cc1)c1c(O)c2c([nH]c1=O)CCCC2 | nt | 155* | 1 | 162* | -65 | 83 | 205* | 139* | 93
COCCC(=O)Nc1ccc2c(c1)CN(C(=O)c1ccc(CSC)o1)CC2 | -6 | nt | nt | nt | nt | nt | nt | nt | nt
COc1ccc(/C=C/c2nc3ccccc3n2Cc2ccc(OC)c(OC)c2)cc1 | -8 | 184* | 6.8* | 181* | -94 | 108 | 183* | 135* | 125*
Cc1ccc(NC(=O)Nc2ccc3c(c2)nc(C)n3C)cc1C | nt | 171* | 4.8* | 121 | -79 | 100 | 194* | 137* | 103
COc1cc(SC)ccc1C(=O)Nc1ccncc1 | -19 | 113 | 1.3 | 6 | -16 | 81 | nt | nt | nt
O=C(NC1CCCN(Cc2ccccc2F)C1)C1CCC1 (stereo not given) | 7 | nt | nt | nt | nt | nt | nt | nt | nt
CCOC(=O)C1(CCc2ccccc2)CCN(C(=O)[C@@H]2C[C@@H](C)NC(=S)N2)CC1 | nt | 102 | nt | 5 | -4 | 100 | nt | nt | nt
O=C(CSc1nnc(NC(=O)C2CC2)s1)Nc1ccc2c(c1)OCCO2 | -6 | 105 | 1.1 | 16 | -8 | 105 | nt | nt | nt
O=C(O)c1ccc(-c2nc(-c3ccc(Cl)c(Cl)c3)cs2)cc1 | nt | 109 | 1.9 | 57 | -9 | 106 | nt | nt | nt
Cc1[nH]n(-c2ccccc2)c(=O)c1C=NCc1ccco1 | nt | 157* | 3.8* | 50 | -63 | 102 | 186* | 133 | 118*
CC(C)c1ccc(/C=N/NC(=O)c2cccc(Cl)c2)cc1 | -10 | 184* | 5.7* | 71 | -95 | 108 | 220* | 137* | 126*
COc1ccc(-c2csc(Nc3ncccc3C)n2)cc1 | nt | 185* | 12* | 154* | -89 | 104 | 253* | 143* | 106
C=CCn1c(C)cc(C(=O)CSc2nc3ccccc3o2)c1C | -18 | 160* | 2.2 | 107 | -65 | 75 | 215* | 120 | 103
O=C1CCCC/C1=C\Nc1ccc(Cl)cn1 | nt | 101 | 1.6 | 39 | -1 | 92 | nt | nt | nt
Cc1ccc(C)c(NC(=O)CCN2CCN(CCO)CC2)c1 | 16 | nt | nt | nt | nt | nt | nt | nt | nt
COc1ccc2c(c1OC)C(=O)OC2Nc1nc(-c2cc3ccccc3oc2=O)cs1 (stereo not given) | nt | 182* | 6.7* | 153* | -92 | 80 | 195* | 117 | 102
CCOC(=O)C1CCCN(C/C=C/c2ccccc2)C1 (stereo not given) | -5 | nt | nt | nt | nt | nt | nt | nt | nt
Nc1nnc(/C=C/c2ccccc2Cl)s1 | -1 | nt | nt | nt | nt | nt | nt | nt | nt
COc1ccc(Nc2nccc3c2nnn3C)cc1 | -52 | 154* | 2.6 | 137* | -59 | 80 | 167* | 124 | 97
COc1ccc(Nc2nc3ccccc3s2)cc1 | 12 | 159* | 7.2* | 164* | -61 | 98 | 224* | 143* | 106
SMILES | Pf gametocyte | STAT1 activator | NF-kB neuron act | APP 5'UTR act | STAT1 inh | STAT3 activator | STAT1 activ conf | NFkB act STAT1ct | STAT3 act 2
COc1ccc(-c2csc(Nc3ccccc3)n2)cc1 | 0 | 180* | 5.4* | 195* | -85 | 99 | 232* | 152* | 110
COc1cc(/C=N/O)ccc1OCc1ccc(Cl)cc1 | -9 | 155* | 8.4* | 191* | -59 | 85 | 283* | 148* | 141*
O=C(N/N=C\c1ccco1)Nc1cccc(Cl)c1 | -32 | 153* | 3.3* | 80 | -60 | 102 | 172* | 133* | 106
CC(=O)c1sc(NC(=O)c2ccccc2F)nc1-c1ccccc1 | 19 | 154* | 3.1 | 141* | -54 | 90 | 171* | 126 | 104
COc1ccc(Nc2nc(-c3ccc(OC)cc3)cs2)cc1 | 32 | 151* | nt | 137* | -55 | 94 | 182* | 142* | 99
Cc1ccccc1C1=Nn2c(nnc2-c2ccco2)SC1 | 11 | nt | nt | nt | nt | nt | nt | nt | nt
NC(=O)C1(N2CCCCC2)CCN(C(=S)Nc2ccc(S(N)(=O)=O)cc2)CC1 | -9 | 90 | 1 | -2 | 10 | 131 | nt | nt | nt
CSc1nc2cc(C)nn2c(-c2ccccc2)c1C#N | -4 | nt | nt | nt | nt | nt | nt | nt | nt
CCN(CC)C(=O)CSc1nnc(-c2ccccn2)n1-c1ccccc1OC | 5 | nt | nt | nt | nt | nt | nt | nt | nt
Cc1ccc2cc3cc(C(=O)N4CCCCC4C)oc3nc2c1 (stereo not given) | nt | 166* | 3.5* | 197* | -72 | 73 | 216* | 136* | 105
O=C1C(c2cc(=O)c3ccccc3[nH]2)=C(O)c2ccccc21 | 18 | 191* | 7* | 144* | -102 | 95 | 193* | 125 | 118*
N#Cc1cc2c(nc1SCc1ccc(Cl)nc1)CCCCC2 | -5 | nt | nt | nt | nt | nt | nt | nt | nt
C/C(=C\c1ccccc1)C(=O)Nc1nccs1 | -6 | 154* | 2.6 | 99 | -58 | 98 | 163* | 123 | 95
Cc1ccc2nc(NC(=O)CCn3cccc3)sc2c1 | 16 | 152* | 0.84 | 2 | -61 | 92 | 141* | 114 | 96
OCCNc1c2ccccc2nc2ccccc12 | 23 | 158* | 0.92 | 6 | -65 | 130 | 159* | 133 | 117*
Cn1cnc2cc(NC(=O)c3ccco3)ccc21 | -12 | 124 | 1.8 | nt | -28 | 101 | nt | nt | nt
CC(C)(C)OC(=O)N[C@@H](C(=O)OC(C)(C)C)c1ccc2c(c1)OCO2 | 15 | nt | nt | nt | nt | nt | nt | nt | nt
O=C(/C=C/Nc1ccc(S(=O)(=O)Nc2ncccn2)cc1)c1cccs1 | 19 | nt | nt | nt | nt | nt | nt | nt | nt
O=C(NCC1CCCO1)c1ccc(NC(=O)c2cc(F)c(F)cc2Cl)cc1 (stereo not given) | 11 | nt | nt | nt | nt | nt | nt | nt | nt
O=c1c(C=NCCN2CCNCC2)c(-c2ccccc2)[nH]n1-c1ccc([N+](=O)[O-])cc1 | nt | 168* | 1.8 | 8 | -75 | 111 | 145* | 125 | 120*
